In ChEMBL document CHEMBL1165950, “Design and synthesis of new potent anticancer pyrazoles with high FLT3 kinase inhibitory selectivity” (Bioorg Med Chem, 2010):

Columns and labels:
Format in all cases: functional
[1] = system: COLO 205; assay: Cytotoxicity against human COLO205 cells assessed as cell growth at 100 nM after 48 hrs by sulforhodamine B assay; conditions: COLO 205, 48 h, read-out: Activity
[2] = system: OVCAR-4; assay: Cytotoxicity against human OVCAR4 cells assessed as cell growth at 100 nM after 48 hrs by sulforhodamine B assay; conditions: OVCAR-4, 48 h, read-out: Activity
[3] = system: T47D; assay: Cytotoxicity against human T47D cells assessed as cell growth at 0.001 uM after 48 hrs by sulforhodamine B assay; conditions: read-out: Activity
[4] = system: HL-60(TB); assay: Cytotoxicity against human HL-60(TB) cells assessed as cell growth at 1 uM after 48 hrs by sulforhodamine B assay; conditions: HL-60, 48 h, read-out: Activity
Summary of the method: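 NCI 60-cell panel. Cells are grown in RPMI 1640 with 5% FBS and 2 mM L-glutamine, seeded at 5000–40,000 cells/well according to doubling time, and preincubated 24 h. Time-zero plates are TCA-fixed. Compound from DMSO stock is given at five 10-fold or 1/2-log concentrations for 48 h at 37 °C, 5% CO2. Suspension cells are fixed with 80% TCA (final 16%) and SRB-stained, with absorbance at 515 nm. Percent growth is derived from Tz, control and test readings.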

[5] = system: SK-MEL-28; assay: Cytotoxicity against human SK-MEL-28 cells assessed as cell growth at 10 uM; conditions: read-out: Activity
Summary of the method: (§1)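 NCI-60 screen: cells grown in RPMI 1640 with 5% FBS and 2 mM L-glutamine, plated at 5000–40,000 cells/well according to doubling time, and preincubated 24 h at 37 °C, 5% CO2. The single 10 µM dose (DMSO stock) was added, then incubated 48 h. Cells were TCA-fixed and stained with 0.4% SRB, read at 515 nm, and growth % calculated against time-zero and control plates.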

[6] = system: TK-10; assay: Cytotoxicity against human TK10 cells assessed as cell growth at 10 uM; conditions: read-out: Activity; summary of the method: as §1
[7] = system: MCF7; assay: Cytotoxicity against human MCF7 cells assessed as cell growth at 10 uM; conditions: read-out: Activity; summary of the method: as §1
[8] = Cytotoxicity against human Hs 578T cells assessed as cell growth at 10 uM; conditions: read-out: Activity
Summary of the method: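 Single-dose NCI-60 screen at 10 µM. Cells were grown in RPMI 1640 with 5% FBS and 2 mM L-glutamine, then treated for 48 h at 37 °C. Protein was measured by SRB staining with absorbance at 515 nm. Percentage growth was recorded, and inhibition percentage was calculated as 100 minus growth percentage.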

[9] = system: NCI-H522; assay: Cytotoxicity against human NCI-H522 cells assessed as cell growth at 1 uM after 48 hrs by sulforhodamine B assay; conditions: NCI-H522, 48 h, read-out: Activity
[10] = system: KM12; assay: Cytotoxicity against human KM12 cells assessed as cell growth at 1 uM after 48 hrs by sulforhodamine B assay; conditions: KM12, 48 h, read-out: Activity
[11] = system: HL-60(TB); assay: Growth inhibition of human HL-60(TB) cells after 48 hrs by sulforhodamine B assay; conditions: HL-60, 48 h
Summary of the method: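 NCI 60-cell SRB screen. Cells in RPMI 1640 with 5% FBS and 2 mM L-glutamine are preincubated 24 h, then exposed to five concentrations (10-fold or 1/2-log dilutions from DMSO stock) for 48 h at 37 °C. Suspension cells are fixed with 80% TCA (final 16%), and A515 is read. IC50 is taken as the concentration where [(Ti−Tz)/(C−Tz)]×100 = 50, i.e. 50% reduction in net protein increase.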

[12] = system: NCI-H226; assay: Cytotoxicity against human NCI-H226 cells assessed as cell growth at 0.001 uM after 48 hrs by sulforhodamine B assay; conditions: NCI-H226, 48 h, read-out: Activity
[13] = system: U-251; assay: Cytotoxicity against human U251 cells assessed as cell growth at 0.01 uM after 48 hrs by sulforhodamine B assay; conditions: U-251, 48 h, read-out: Activity
[14] = system: RXF 393; assay: Cytotoxicity against human RXF393 cells assessed as cell growth at 0.01 uM after 48 hrs by sulforhodamine B assay; conditions: RXF 393, 48 h, read-out: Activity
[15] = system: UO-31; assay: Cytotoxicity against human UO31 cells assessed as cell growth at 0.01 uM after 48 hrs by sulforhodamine B assay; conditions: UO-31, 48 h, read-out: Activity
[16] = system: OVCAR-4; assay: Cytotoxicity against human OVCAR4 cells assessed as cell growth at 0.001 uM after 48 hrs by sulforhodamine B assay; conditions: OVCAR-4, 48 h, read-out: Activity
[17] = system: NCI/ADR-RES; assay: Cytotoxicity against human NCI/ADR-RES cells assessed as cell growth at 0.001 uM after 48 hrs by sulforhodamine B assay; conditions: read-out: Activity
[18] = system: SNB-19; assay: Growth inhibition of human SNB19 cells after 48 hrs by sulforhodamine B assay; conditions: SNB-19, 48 h; for CC50: read-out: LC50 (the source's name)
Summary of the method: (§2)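 NCI 60-cell screen, five-dose mode. Cells grown in RPMI 1640 with 5% FBS and 2 mM L-glutamine and plated at 5000-40,000 cells/well according to doubling time. After 24 h preincubation, a Tz plate was TCA-fixed. Five concentrations (10-fold or 1/2 log dilutions) were applied for 48 h at 37 °C. SRB staining read at 515 nm. IC50 taken from [(Ti-Tz)/(C-Tz)]×100 = 50.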

[19] = system: SNB-75; assay: Growth inhibition of human SNB75 cells after 48 hrs by sulforhodamine B assay; conditions: SNB-75, 48 h; for CC50: read-out: LC50 (the source's name); summary of the method: as §2
[20] = system: UO-31; assay: Growth inhibition of human UO31 cells after 48 hrs by sulforhodamine B assay; conditions: UO-31, 48 h; for CC50: read-out: LC50 (the source's name); summary of the method: as §2
[21] = system: DU-145; assay: Cytotoxicity against human DU145 cells assessed as cell growth at 1 uM after 48 hrs by sulforhodamine B assay; conditions: DU-145, 48 h, read-out: Activity
[22] = system: HCT-116; assay: Cytotoxicity against human HCT116 cells assessed as cell growth at 10 uM after 48 hrs by sulforhodamine B assay; conditions: HCT-116, 48 h, read-out: Activity
[23] = system: SF-539; assay: Cytotoxicity against human SF539 cells assessed as cell growth at 10 uM after 48 hrs by sulforhodamine B assay; conditions: SF-539, 48 h, read-out: Activity
[24] = system: SNB-75; assay: Cytotoxicity against human SNB75 cells assessed as cell growth at 10 uM after 48 hrs by sulforhodamine B assay; conditions: SNB-75, 48 h, read-out: Activity
[25] = system: BT-549; assay: Cytotoxicity against human BT549 cells assessed as cell growth at 10 uM after 48 hrs by sulforhodamine B assay; conditions: BT-549, 48 h, read-out: Activity
Summary of the method: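 NCI-60 five-dose screen. Cells were grown in RPMI 1640 with 5% FBS and 2 mM L-glutamine, plated at 5000–40,000 cells/well and preincubated for 24 h. Time-zero plates were TCA-fixed. DMSO-solubilized drug was added at five concentrations (10-fold or ½-log serial dilutions) for 48 h at 37 °C, 5% CO2. Cells were TCA-fixed, stained with 0.4% SRB and read at 515 nm. Percent growth used time-zero, control and test absorbances.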

SMILES: COc1cc(C)cc(-c2nn(CC#N)cc2-c2ccc(-c3cccc(C(C)=O)c3)nc2)c1
- growth at 0.1 µM [1]: 88%
- growth at 0.1 µM [2]: 92%
- growth at 0.001 µM [3]: 88%
- growth at 1 µM [4]: 2%
- growth at 10 µM [5]: 44.7%
- growth at 10 µM [6]: 27.3%
- growth at 10 µM [7]: 8.74%
- growth at 10 µM [8]: 32%
- growth at 1 µM [9]: -14%
- growth at 1 µM [10]: 4%
- GI50 [11]: 1.78 µM
- LC50 [11]: > 100 µM
- TGI [11]: 15.1 µM
- growth at 0.001 µM [12]: 95%
- growth at 0.01 µM [13]: 92%
- growth at 0.01 µM [14]: 89%
- growth at 0.01 µM [15]: 86%
- growth at 0.001 µM [16]: 99%
- growth at 0.001 µM [17]: 99%
- GI50 [18]: 6.62 µM
- TGI [18]: > 100 µM
- CC50 [18]: > 100 µM
- GI50 [19]: 1.96 µM
- TGI [19]: 6.24 µM
- CC50 [19]: > 100 µM
- GI50 [20]: 3.18 µM
- TGI [20]: 58.2 µM
- CC50 [20]: > 100 µM
- growth at 1 µM [21]: -38%
- growth at 10 µM [22]: -53%
- growth at 10 µM [23]: -48%
- growth at 10 µM [24]: -36%
- growth at 10 µM [25]: -24%

SMILES: Cc1cc(O)cc(-c2nn(CC#N)cc2-c2ccnc(-c3ccc(Oc4ccccc4)cc3)c2)c1
- growth at 0.1 µM [1]: 99%
- growth at 0.1 µM [2]: 106%
- growth at 0.001 µM [3]: 95%
- growth at 1 µM [4]: -27%
- growth at 10 µM [5]: 63.3%
- growth at 10 µM [6]: 47.2%
- growth at 10 µM [7]: 18.4%
- growth at 10 µM [8]: 75.9%
- growth at 1 µM [9]: 2%
- growth at 1 µM [10]: -39%
- GI50 [11]: 2.25 µM
- LC50 [11]: > 100 µM
- TGI [11]: 5.94 µM
- growth at 0.001 µM [12]: 92%
- growth at 0.01 µM [13]: 92%
- growth at 0.01 µM [14]: 90%
- growth at 0.01 µM [15]: 85%
- growth at 0.001 µM [16]: 110%
- growth at 0.001 µM [17]: 105%
- GI50 [18]: 1.07 µM
- TGI [18]: 23.4 µM
- CC50 [18]: 51.1 µM
- GI50 [19]: 3.82 µM
- TGI [19]: 17.1 µM
- CC50 [19]: 42 µM
- GI50 [20]: 2.18 µM
- TGI [20]: 6.54 µM
- CC50 [20]: 31.7 µM
- growth at 1 µM [21]: -14%
- growth at 10 µM [22]: -97%
- growth at 10 µM [23]: -85%
- growth at 10 µM [24]: -98%
- growth at 10 µM [25]: -81%
